Values after ≈ are worked out from the molar mass of the structure shown. Active and inactive are the calls of the source. No cut-off for these calls is given here.
Legend:
Human alphaherpesvirus 2 [1] = experiment: (§1) Minimum effective dose against herpes simplex virus-2 (HSV-2) by oral administration in female mice.; format: functional, organism-based
Procedure, shortened: (§2)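 Swiss female ICR mice (13–15 g) infected intravaginally with HSV-2 (Curtis) at a dose set for 80% mortality. Compound suspended in 1% gum tragacanth/2% Tween 80, given intragastrically at serial 2-fold doses, 20 mice per dose, 2 h before infection then twice daily for 5 d. Mortality followed 14 d; MED = lowest dose with survival differing from placebo (Mantel-Cox, Breslow).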

Human alphaherpesvirus 2 [2] = experiment: In vivo maximum tolerated dose against herpes simplex virus-2 (HSV-2) by oral administration in female mice; format: functional
Human alphaherpesvirus 2 [3] = experiment: (§3) In vitro minimum inhibitory concentration against herpes simplex virus-2 (HSV-2) by plaque-reduction assay in vero cells; format: functional
Human alphaherpesvirus 2 [4] = experiment: In vitro maximum tolerated level against herpes simplex virus-2 (HSV-2) by plaque-reduction assay in vero cells; format: functional
Human alphaherpesvirus 2 [5] = experiment: as §3; format: functional, organism-based
Procedure, shortened: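 Vero monolayers (2 days old, confluent; Hank's MEM + 5% inactivated FCS, 37 °C, 2% CO2) infected with ~80 PFU; after 1-h adsorption, overlay of M199/5% FCS with 1:150 human immune serum globulin plus serial 2-fold compound dilutions (1:200 from DMSO). 3 d incubation, glutaraldehyde fix, crystal violet stain, plaque count. MIC = lowest concentration giving 50% plaque reduction; mean of ≥2 experiments.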

Human alphaherpesvirus 2 [6] = experiment: as §1; format: functional; settings: Human alphaherpesvirus 2, po; read-out: MED
Mus musculus = experiment: Tested in vivo for minimum effective dose against herpes simplex virus-2 (HSV-2) by oral administration in female mice;not active; format: functional, organism-based; procedure, shortened: as §2

Row | SMILES | MED (Human alphaherpesvirus 2 [1]) | MTD (Human alphaherpesvirus 2 [2]) | MIC (Human alphaherpesvirus 2 [3]) | MTL (Human alphaherpesvirus 2 [4]) | MIC (Human alphaherpesvirus 2 [5]) | minimal effective dose (Human alphaherpesvirus 2 [6]) | MED (Mus musculus)
1 | CCn1cc(C(N)=O)c(=O)c2ccc(-c3ccno3)cc21 | inactive | >200 mg/kg | 5 µg/mL (≈ 17.6 µM) | 12.5 µg/mL | – | – | –
2 | NC(=O)c1cn(-c2ccccc2F)c2cc(-c3ccncc3)ccc2c1=O | inactive | 100 mg/kg | – | 1.6 µg/mL | inactive | – | –
3 | NC(=O)c1cn(-c2ccc(Cl)c(Cl)c2)c2cc(-c3ccncc3)ccc2c1=O | – | 100 mg/kg | 0.52 µg/mL (≈ 1.27 µM) | >100 µg/mL | – | 50 mg/kg | –
4 | COc1ccc(-n2cc(C(N)=O)c(=O)c3ccc(-c4ccncc4)cc32)cc1 | inactive | 50 mg/kg | 1.3 µg/mL (≈ 3.5 µM) | >25 µg/mL | – | – | –
5 | NC(=O)c1cn(-c2ccncc2)c2cc(-c3ccncc3)ccc2c1=O | – | 75 mg/kg | 7.2 µg/mL (≈ 21 µM) | >200 µg/mL | – | 75 mg/kg | –
6 | NC(=O)c1cn(Cc2ccc(Cl)c(Cl)c2)c2cc(-c3ccncc3)ccc2c1=O | inactive | >100 mg/kg | 1.7 µg/mL (≈ 4.01 µM) | >100 µg/mL | – | – | –
7 | CCCCn1cc(C(N)=O)c(=O)c2ccc(-c3ccncc3)cc21 | inactive | 50 mg/kg | 5.2 µg/mL (≈ 16.2 µM) | 6.25 µg/mL | – | – | –
8 | Cc1ccc(-n2cc(C(N)=O)c(=O)c3ccc(-c4ccncc4)cc32)cc1 | inactive | 50 mg/kg | 0.63 µg/mL (≈ 1.77 µM) | >25 µg/mL | – | – | –
9 | Cc1ccc(-n2cc(C(N)=O)c(=O)c3ccc(-c4ccncc4)cc32)cc1C | inactive | >200 mg/kg | 1 µg/mL (≈ 2.71 µM) | >100 µg/mL | – | – | –
10 | CCn1cc(C(=O)NN)c(=O)c2ccc(-c3ccncc3)cc21 | – | 100 mg/kg | 38 µg/mL (≈ 123 µM) | 50 µg/mL | – | – | inactive
11 | CCn1cc(C(N)=O)c(=O)c2ccc(-c3cccnc3)cc21 | inactive | 100 mg/kg | 12 µg/mL (≈ 40.9 µM) | 50 µg/mL | – | – | –
12 | C=CCn1cc(C(N)=O)c(=O)c2ccc(-c3ccncc3)cc21 | inactive | <50 mg/kg | 2.9 µg/mL (≈ 9.5 µM) | 6.25 µg/mL | – | – | –
13 | CCn1cc(C(=O)NC)c(=O)c2ccc(-c3ccncc3)cc21 | – | 50 mg/kg | 9 µg/mL (≈ 29.3 µM) | >25 µg/mL | – | 50 mg/kg | –
14 | NC(=O)c1cn(-c2ccc(C(F)(F)F)cc2)c2cc(-c3ccncc3)ccc2c1=O | inactive | 50 mg/kg | 1 µg/mL (≈ 2.44 µM) | >100 µg/mL | – | – | –
15 | CCCCCn1cc(C(N)=O)c(=O)c2ccc(-c3ccncc3)cc21 | inactive | 50 mg/kg | 4.8 µg/mL (≈ 14.3 µM) | 6.25 µg/mL | – | – | –
16 | CCn1cc(C(N)=O)c(=O)c2ccc(-c3ccncc3)cc21 | – | 50 mg/kg | 6.5 µg/mL (≈ 22.2 µM) | 12.5 µg/mL | – | 50 mg/kg | –
17 | CCn1cc(C(N)=O)c(=O)c2ccc(-c3cc(C)no3)cc21 | inactive | >200 mg/kg | 12 µg/mL (≈ 40.4 µM) | >100 µg/mL | – | – | –
18 | Cc1cc(-c2ccc3c(=O)c(C(N)=O)cn(-c4ccc(F)cc4)c3c2)sn1 | inactive | >100 mg/kg | 0.25 µg/mL (≈ 0.659 µM) | >100 µg/mL | – | – | –

From ChEMBL document CHEMBL1127020, “3-Quinolinecarboxamides. A series of novel orally-active antiherpetic agents” (1993)
